RGS4 inh – RGS4 inhibitors, primary screen, cell-based, HEK293 M3R inducible RGS4, calcium flux; B-score at 10 µM; Fluo-4 calcium flux; active compounds read high; triggered by carbachol at its EC20; 310,000 tested, 0.45% active; Regulator of G-protein signaling 4 (Homo sapiens), P49798; AID 463165, 2010;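 active = B-score, a plate-corrected calcium signal, over three deviations above library mean, with baseline fluorescence within five deviations of library mean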;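 also: RGS4 expression induced by doxycycline in cells with stable M3 receptor; B-score is computed from the integrated fluorescence ratio over baseline after carbachol; higher B-score means a larger calcium signal and so more RGS4 inhibition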
Target sequence (P49798 whole entry, looked up): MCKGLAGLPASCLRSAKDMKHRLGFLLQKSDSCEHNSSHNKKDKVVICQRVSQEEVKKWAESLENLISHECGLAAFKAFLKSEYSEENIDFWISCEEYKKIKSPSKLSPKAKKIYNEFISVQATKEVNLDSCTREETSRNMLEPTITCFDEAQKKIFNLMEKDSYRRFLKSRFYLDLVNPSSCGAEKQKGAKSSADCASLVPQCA
MrgX1 antag – antagonists of human MrgX1 receptor, primary screen, HEK293 cells, Fluo-4 calcium flux; Mas-related G-protein coupled receptor member X1 (Homo sapiens), Q96LB2; BAM8-22 antagonism; active compounds read low; B-score at 10 µM; 310,000 tested, 1.3% active; AID 588676, 2011;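 active = calcium-response B-score plate-corrected more than 3 library SD below zero, starting fluorescence within 5 deviations, no agonist response on first addition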;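 also: peak minus trough fluorescence over baseline after final BAM8-22 challenge near maximal dose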
Target sequence (Q96LB2 whole entry, looked up): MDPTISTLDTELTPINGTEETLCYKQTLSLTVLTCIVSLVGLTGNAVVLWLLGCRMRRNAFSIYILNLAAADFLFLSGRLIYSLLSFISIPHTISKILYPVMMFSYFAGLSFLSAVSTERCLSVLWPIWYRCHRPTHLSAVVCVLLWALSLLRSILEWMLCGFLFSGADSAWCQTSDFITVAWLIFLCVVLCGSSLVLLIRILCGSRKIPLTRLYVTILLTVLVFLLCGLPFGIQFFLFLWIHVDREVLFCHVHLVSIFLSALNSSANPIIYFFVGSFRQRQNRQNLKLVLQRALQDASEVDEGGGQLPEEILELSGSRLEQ
MrgX1 ag – agonists of human MrgX1 receptor, primary screen, HEK293 cells, Fluo-4 calcium flux; Mas-related G-protein coupled receptor member X1 (Homo sapiens), Q96LB2; Fluo-4 calcium fluorescence, agonist mode; active compounds read high; B-score at 10 µM; 310,000 tested, 0.44% active;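 active = calcium response B-score plate-corrected fluorescence ratio at least 3 library SD, with starting fluorescence B-score inside 5 SD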
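Test system: HEK293 cells stably expressing human MrgX1 receptor; Input: fifteen thousand cells per well; Dosing: compound delivered in addition one of three; Schedule: overnight seeding, then 1 h dark dye loading; Technique: Fluo-4 NW calcium fluorescence; Measure: B-scored fluorescence response ratio; Controls: positive and negative controls per plate.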
MrgX1 PAM – positive allosteric modulators of MrgX1, primary screen, HEK293 cells, Fluo-4 calcium flux. FDSS; active compounds read high. B-score at 10 µM. 310,000 tested, 0.63% active. AID 588675, 2011;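 active = plate-corrected calcium response at least 3 library SD above typical, normal starting fluorescence, not activating the receptor alone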;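 also: compound read alongside a low EC10 to EC30 dose of BAM8-22 agonist; peak minus trough fluorescence over baseline measured at the second addition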
RGS4 act – RGS4 potentiators or activators, primary screen, cell-based, HEK293 M3R inducible RGS4, calcium flux; carbachol calcium flux Fluo4; active compounds read low; B-score at 10 µM; 310,000 tested, 0.92% active; AID 463111, 2010;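 active = B-score of the integrated calcium signal more than 4 SD below the library mean, with starting fluorescence not abnormally high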;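 also: negative B-score means reduced calcium response which marks RGS4 activation or potentiation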
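Reagent: ECmax carbachol challenge; Test system: M3R-expressing HEK293 line, RGS4 induced by doxycycline; Schedule: overnight RGS4 induction, 30 min dye load 37 °C, 20 min compound RT; Detection: calcium dye Fluo4 fluorescence; Read-out: Agonist-evoked peak-minus-minimum fluorescence over baseline, integrated ratio, B score.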
Large screens that a line does not name were inactive. Hits are enriched below; roughly 3.5% of the tested compounds scored in any of these assays.

CCC(CC)C1=NN2C(=N)/C(=C\c3cc(C)n(-c4cccc(C)c4)c3C)C(=O)N=C2S1	RGS4 act -7.6
O=C(N/N=C/c1cc(Cl)ccc1O)c1ccncc1	MrgX1 antag -5.1
CCCCc1cc(=O)oc2cc(C)cc(OC(C)C(=O)NC(Cc3c[nH]c4ccc(O)cc34)C(=O)O)c12 (configuration not stated)	none
CCOc1ccc(C(=O)NCCCN(CC)CC)cc1	MrgX1 antag -5.4
c1ccc(Sc2ccccc2CN2CCCC2)cc1	RGS4 act -7.4
O=C(c1ccc(COc2ccccc2Br)o1)N1N=C(C(F)F)CC1(O)C(F)F (configuration not stated)	none
Cc1cc2ccccc2n1CCNC(=O)C1CCCC1	none
COc1cc(/C=C2/C(=O)NN(c3cccc(C)c3)C2=O)cc([N+](=O)[O-])c1O	MrgX1 antag -9.6
O=C(NC1CCCCC1)c1sc(=S)n2c1[nH]c(=O)c1ccccc12	MrgX1 ag 47
Cc1ccc(S(=O)(=O)N2CCN(C(=O)C3CCN(C(=O)c4ccc(F)cc4)CC3)CC2)c(C)c1	none
CCCN1C(=O)c2cc(C(=O)Nc3ccccc3OC)ccc2C1Nc1ccccc1OC (configuration not stated)	RGS4 act -7.2
Cc1cc[n+](C(C)C(=O)c2ccc(-c3ccccc3)cc2)cc1 (configuration not stated)	RGS4 act -9.4
Cc1ccc(N=Cc2cc(Cl)cc(Cl)c2O)nc1	MrgX1 PAM 7.57
Cc1ccc(-n2nc3c(SCCN4CCOCC4)nnc(C)c3c2C)cc1	none
CCn1c(=O)c(C(=O)NNC(=O)c2ccccc2)c(O)c2ccccc21	MrgX1 ag 30
Cc1cccc(COCCN2CCN(S(=O)(=O)c3ccccc3)CCC2=O)c1	none
CCOc1ccc(S(=O)(=O)NCc2ccc3c(c2)OCO3)cc1	none
COc1ccc(C2CC(c3ccc(Br)cc3)=NN2C(=O)c2cccnc2)cc1 (configuration not stated)	none
CCOC(=O)c1ccc(Cl)c(NC(=O)c2ccc(-c3ccccc3)cc2)c1	none
CN(C)CC#CCC(O)(c1ccccc1)C1CCCCC1 (configuration not stated)	none
COc1cc(/C=N/n2cc(-c3ccccc3)[nH]c2=S)cc(OC)c1O	MrgX1 PAM 10.9
CCC[n+]1c2ccccc2cc2ccccc21	MrgX1 ag 26
Cc1ccc(C(c2sc3nc(C)nn3c2O)N2CCN(c3ccccc3F)CC2)cc1 (configuration not stated)	MrgX1 antag -5.2
O=C(NNC(=O)c1cc(Cl)ccc1O)c1cccc(S(=O)(=O)N2CCOCC2)c1	MrgX1 antag -4.85
O=C(N/N=C/c1ccc[nH]1)c1ccc([N+](=O)[O-])cc1	none
O=C(c1ccc(F)cc1)N1CCC(C(=O)N2CCN(S(=O)(=O)c3cccc(Cl)c3)CC2)CC1	none
O=C(c1ccco1)N1N=C(c2cccs2)CC1c1cc([N+](=O)[O-])ccc1O (configuration not stated)	MrgX1 PAM 7.11
COC(=O)c1cc2c(=O)c3ccccc3oc2nc1C	none
COCCn1c(C)cc(/C=C2/SC(=O)N(CC(=O)N3CCCC3)C2=O)c1C	none
CCOc1ccc(/C=N/OCC(=O)NCc2ccc3c(c2)OCO3)cc1OC	MrgX1 antag -5.9
Cc1cccc(OC(=O)Cn2c(C(F)(F)F)nc3ccccc32)c1	none
COc1cccc(N2CCN(c3ncnc4c3cnn4-c3ccc(C)cc3C)CC2)c1	RGS4 act -7
O=C(CN1C(=O)c2ccccc2C1=O)Nc1ccc(S(=O)(=O)N2CCOCC2)cc1	none
O=C1Nc2ccccc2/C1=C/c1cccnc1	none
CC(C)Cn1c(=O)c(C(=O)Nc2ccncc2)c(O)c2ccccc21	RGS4 act -8.9
O=C(Nc1ccccc1O)c1ccccc1O	MrgX1 antag -5.84
CN(C)/C(=N\S(=O)(=O)c1ccc(Cl)cc1)c1ccc(F)cc1	none
Cc1nc(SCC(=O)O)c2oc3ccccc3c2n1	none
O=C(NNC(=O)C1CCCCC1)c1cnccn1	none
COc1ccc(Nc2nnc(SCc3cc([N+](=O)[O-])cc4c3OCOC4)s2)cc1	MrgX1 antag -4.57
O=C(Nc1ccc(Cl)c(C(F)(F)F)c1)[C@@H]1CC=C[C@@H]2CCN(Cc3ccccc3)C(=O)[C@@H]21	MrgX1 PAM 7.25
CN1CCN(C2=C(NS(=O)(=O)c3cccs3)C(=O)c3ccccc3C2=O)CC1	none
O=[N+]([O-])c1ccc(-n2nncc2-c2ccccc2)cc1	none
CCc1cc[n+](-c2nc3ccccc3nc2[N-]S(=O)(=O)c2ccc(Br)s2)cc1	MrgX1 antag -6.5
Cc1ccc(C(=O)Nc2nnc(S(=O)(=O)N3CCC(C)CC3)s2)cc1	MrgX1 antag -6.4
CC(C)CC(=O)NC(NC(=S)Nc1sc2c(c1C#N)CCCC2)C(Cl)(Cl)Cl (configuration not stated)	MrgX1 antag -4.5
CC1=NOC(=O)/C1=C/c1ccc(-c2ccc(Cl)cc2)o1	MrgX1 ag 45.8 (no result: RGS4 inh, RGS4 act)
CC1(C)Cc2c(C#N)c(NC3CCCCC3)nc(-c3ccco3)c2CO1	MrgX1 ag 29
O=C(COc1ccc(Cl)cc1)NCCCNC(=O)c1ccncc1	none
Cc1ccccc1OCc1nc2ccccc2c(=O)n1/N=C/c1c[nH]c2ccccc12	none
COC(=O)C1CC(c2c(OC)cc(OC)cc2OC)=NO1 (configuration not stated)	none
COc1cccc(-c2nn(C)c3sc(C(=O)N4CCN(c5ccccn5)CC4)cc23)c1	RGS4 act -10.7
CN(C)c1nc2ccc(OCCN3CCCCC3)cc2s1	RGS4 act -7.33
Cc1cc(NS(=O)(=O)c2ccc(NC(=S)NC(=O)c3cccc(S(=O)(=O)N(C)C)c3)cc2)no1	MrgX1 PAM 14
O=C(N/N=C/c1ccc(O)cc1)c1ccc(COc2cc(Cl)ccc2Cl)o1	MrgX1 antag -5.2
CC(=O)c1cc(F)ccc1OCC(=O)N1CCCc2ccccc21	none
Cc1ccc(S(=O)(=O)/N=C2/NC(=O)/C(=C\c3ccco3)S2)cc1	none (no result: RGS4 inh, RGS4 act)
O=S(=O)(Nc1cccc(-n2cnnn2)c1)c1ccccc1C(F)(F)F	none
CCC(c1nnnn1Cc1cccs1)N1CCN(c2nc3ccccc3s2)CC1 (configuration not stated)	none

Screening results as filed in PubChem BioAssay.
